Shown are actives, neighbours in structure and some others; about 1.3% of the full set was active somewhere.
S100A4 MyoIIA: S100A4-myosin IIA interaction inhibition | P26447 | S100A4/TAMRA-MyoIIA peptide fluorescence polarization | inhibition, % at 10.7 µM | actives 0.14% (n = 360,000) | AID 652163;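 active means mean inhibition of at least 70% across replicates, with every replicate also reaching that level; inconclusive means mean inhibition reaches 70% but some replicates fall short; inactive means mean inhibition below 70%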
Target sequence (P26447 whole entry, looked up): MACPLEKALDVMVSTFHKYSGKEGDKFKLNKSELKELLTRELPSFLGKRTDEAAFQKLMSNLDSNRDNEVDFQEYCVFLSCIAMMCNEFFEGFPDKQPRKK
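Test system – S100A4 monomer (human) · Compound – single-point compound testing · Schedule – 5 min incubation before reading · Probe or stimulus – TAMRA-labelled myosin IIA heavy-chain peptide probe, 5 nM · Benchmarks – neutral control DMSO, positive control TFP · Medium – Calcium-containing HEPES buffer, pH 7.2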
Casp6 inh: caspase-6 (human) enzyme inhibition. actives 0.53% (n = 350,000). inhibition, % at 12.5 µM. purified caspase-6, Z-VEID-R110 cleavage fluorescence;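 active means mean inhibition across replicates at least about 35%, with every replicate also reaching that limit, limit read from the data; inconclusive means only one of the two criteria met; inactive means neither criterion met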
RAD52 anneal inh: blocks human RAD52 DNA annealing. P43351. recombinant RAD52 DNA annealing, FRET fluorescence. inhibition, % at 18.7 µM. actives 0.46% (n = 360,000);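 active means every replicate showing at least 50% inhibition; inconclusive means mean inhibition at least 50% but not in every replicate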
XiGFP reactiv: reactivates the inactive X chromosome in mouse fibroblasts; XiGFP mouse fibroblasts, % GFP-positive cells imaging, 3 d; cells co-treated with 5-aza-dC sensitizer; scaled so ellipticine positive control = 100%; activation, % at 7.58 µM; actives 0.055% (n = 360,000); AID 743238;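 active means mean normalized replicate activation at least 10% and every replicate at or above 10%; inconclusive means only one of the two criteria met; inactive means mean below 10% and not all replicates reach 10%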
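System: 68-5-11 XiGFP fibroblast line | Buffer or medium: DMEM containing 5-aza-dC | Compound: Single point | Times: Compounds 3 days, fix/stain 15 min at room temperature | Benchmarks: Positive control ellipticine, 6 µM final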
RAD54 branch: RAD54 (human) branch migration inhibition; Q92698; RAD54 Holliday junction branch migration, FAM/BHQ fluorescence; inhibition, % at 10.4 µM; actives 0.14% (n = 360,000); AID 602329;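 active means mean normalized replicate activity at least 40 and at least half of replicates scoring 40 or more; inconclusive means only one of the two criteria met; inactive means mean below 40 and under half of replicates reaching 40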;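 further: inhibitors cause a drop in the FAM fluorescence signal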
AF4-AF9 inh: inhibitors of human MLL-AF4/AF9 interaction | AlphaScreen, biotin-AF4 peptide binding to FLAG-AF9 | inhibition, % at 10 µM | actives 0.47% (n = 350,000);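 active means every replicate reaching a set inhibition limit, whatever the replicate mean, cut at about 25% in these data; inconclusive means mean inhibition reaches that limit but some replicates miss it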
Target sequence (P42568 whole entry, looked up): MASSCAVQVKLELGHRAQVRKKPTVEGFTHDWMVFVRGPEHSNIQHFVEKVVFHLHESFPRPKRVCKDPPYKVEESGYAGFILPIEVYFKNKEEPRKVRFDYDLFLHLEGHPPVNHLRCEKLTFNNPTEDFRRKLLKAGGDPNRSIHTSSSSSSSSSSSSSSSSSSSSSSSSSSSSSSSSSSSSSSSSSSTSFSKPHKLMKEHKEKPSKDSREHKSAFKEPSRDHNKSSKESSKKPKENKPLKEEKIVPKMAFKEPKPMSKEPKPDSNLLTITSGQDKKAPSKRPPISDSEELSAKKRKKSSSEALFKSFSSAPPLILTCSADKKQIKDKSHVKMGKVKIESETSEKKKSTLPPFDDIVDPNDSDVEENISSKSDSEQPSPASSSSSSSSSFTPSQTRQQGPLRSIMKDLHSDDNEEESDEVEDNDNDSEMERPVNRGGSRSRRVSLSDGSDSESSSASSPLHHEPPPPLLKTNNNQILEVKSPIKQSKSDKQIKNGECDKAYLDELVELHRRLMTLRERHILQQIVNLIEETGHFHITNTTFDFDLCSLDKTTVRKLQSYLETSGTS
DNA binder FP: binds DNA, flagging false RAD52 inhibitor hits | shares compounds with RAD52 anneal inh | actives 8% (n = 1,000) | Salmon sperm DNA/acridine orange FP displacement, DNA binding | AID 652128 | AC50, µM;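 active means fitted half-maximal concentration for signal loss at or below twice the highest dose tested, in every separate run, actives reach about 64 µM in these data; inconclusive means runs disagree, or flat partial signal loss, or poor fit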
Large screens that a line does not name were inactive (follow-up assays come after a bar, where shown).

CCN1CCN(c2cc(C)c3cc(NC(=O)c4cnccn4)ccc3n2)CC1	RAD52 anneal inh 59.2 | DNA binder FP inactive
C[C@H]1CCCCO[C@H](CN(C)S(=O)(=O)c2cn(C)cn2)[C@@H](C)CN([C@@H](C)CO)C(=O)c2cc(NC(=O)NC3CCCCC3)ccc2O1	none
O=C(NCCCCCCCN1CCCCCCC1)C(C1CCCCC1)C1CCCCC1	RAD52 anneal inh 81.8, AF4-AF9 inh inconclusive (no result: RAD54 branch) | DNA binder FP inactive
C[C@]12CC[C@H](O)CC1=CCC1C2CC[C@@]2(C)C1CC[C@@H]2NC(=O)[C@@H](N)Cc1cnc[nH]1 (stereo not given in full)	RAD52 anneal inh 79.9 | DNA binder FP inactive
O=C(COC(=O)c1ccccc1Cc1ccccc1)NC1CCS(=O)(=O)C1 (stereo not given)	none
Cc1ccc(-c2ccc(C3[C@@H]4CN(C(=O)Nc5ccc(C(F)(F)F)cc5)C[C@H]3N4)cc2)cc1 (stereo not given in full)	none (no result: RAD54 branch)
C[n+]1ccc(/C=C/c2c[nH]c3ccc(F)cc23)cc1	none
C[C@@H]1CN([C@@H](C)CO)C(=O)c2cc(C#CCN(C)C)cnc2O[C@@H]1CN(C)Cc1ccc(-c2ccccc2)cc1	none
CN(C)CCc1cc2c(c3c1ccc1ccccc13)OCO2	RAD52 anneal inh 99.9, RAD54 branch 95.5 | DNA binder FP 36.6µM
CN1CCN(CCCNC(=O)c2ccc(/C=C3\Sc4ccccc4N(Cc4ccccc4F)C3=O)cc2)CC1	RAD52 anneal inh 89.9, AF4-AF9 inh 36.3 (no result: XiGFP reactiv, RAD54 branch) | DNA binder FP inactive
C[C@H](CO)N1C[C@H](C)[C@@H](CN(C)Cc2ccccc2C(=O)O)Oc2ncc(C#CC3CC3)cc2C1=O	none
CN(C)CCCN=c1cc(-c2ccccc2)oc2ccc(Cl)cc12	RAD52 anneal inh 80.3 (no result: RAD54 branch) | DNA binder FP 27.5µM
COc1ccc(CN(C)C[C@H]2Oc3ccc(NC(=O)CCC(F)(F)F)cc3CC(=O)N([C@@H](C)CO)C[C@H]2C)cc1	none
CCN(CC)CCOC(=O)c1ccc(N)cc1	RAD52 anneal inh 88.4 (no result: Casp6 inh) | DNA binder FP inactive
CCc1cccc(NC(=O)Cn2cc3c(n2)CCCC3)c1	none
Cc1csc(NC(=O)CSc2nc3[nH]c(=O)cc(O)c3s2)n1	none
CCCC#Cc1cnc2c(c1)C(=O)N([C@@H](C)CO)C[C@@H](C)[C@H](CN(C)S(C)(=O)=O)O2	none
Cc1cc(=O)c2ccccc2[nH]1	none (no result: S100A4 MyoIIA, Casp6 inh, RAD52 anneal inh, XiGFP reactiv, AF4-AF9 inh)
COc1cccc(/C=C2/Sc3ccc(C(=O)NCCN4CCCC4)cc3NC2=O)c1	RAD52 anneal inh 91.8, AF4-AF9 inh 37.5 | DNA binder FP inactive
N#Cc1ccc(N)cc1OCCCN1CCCCC1	RAD52 anneal inh 86.1 | DNA binder FP inactive
CCCCCCOc1ccc(/C(C)=N/NC2=NCCN2)cc1	RAD52 anneal inh 54.3, AF4-AF9 inh inconclusive | DNA binder FP inactive
COc1ccc(/C=C2\Sc3ccc(C(=O)NCCN4CCCCCC4)cc3N(C)C2=O)cc1	RAD52 anneal inh 55.6 | DNA binder FP inactive
NCCCC[C@H]1CNC(=S)N1CCc1cc(C(F)(F)F)cc(C(F)(F)F)c1	RAD52 anneal inh 66.7 | DNA binder FP inactive
CCN(CC)CCOC(=O)c1ccc(NC(=O)/C=C/c2cccs2)cc1	RAD52 anneal inh 58.0 (no result: RAD54 branch) | DNA binder FP inactive
CN[C@H]1C[C@H]2c3[nH]c4ccc(-c5cccc(C)c5)cc4c3CCN2C[C@H]1[C@H](C)O	RAD52 anneal inh 58.5, AF4-AF9 inh 39.6 | DNA binder FP inactive
COc1ccc(-n2cccc2/C=C2/NC(=O)N(c3cccc(Cl)c3)C2=O)cc1	none (no result: RAD54 branch)
C=CCC(NCc1ccccc1)c1ccc(C)o1 (stereo not given)	none (no result: S100A4 MyoIIA, Casp6 inh, RAD52 anneal inh, XiGFP reactiv, AF4-AF9 inh)
C[C@@H]1CN([C@@H](C)CO)C(=O)c2cc(C#CCN(C)C)cnc2O[C@@H]1CN(C)C(=O)c1ccc2c(c1)OCO2	none
COCC(=O)N(C)C[C@@H]1Oc2ncc(C#CC(C)(C)O)cc2C(=O)N([C@@H](C)CO)C[C@@H]1C	none
C[C@H]1CN(C)C(=O)c2cccc(N(C)C)c2O[C@H]1CN(C)C	none (no result: S100A4 MyoIIA, Casp6 inh, RAD52 anneal inh, RAD54 branch, AF4-AF9 inh)
CCCOc1cc(N)ccc1C(=O)OCCN(CC)CC	RAD52 anneal inh 62.4 | DNA binder FP inactive
Cc1cc(C)c2nc(NCCCNC(=S)NCCCN(C)C)c(C#N)cc2c1	RAD52 anneal inh 94.4 (no result: RAD54 branch) | DNA binder FP inactive
C[C@H](CO)N1C[C@H](C)[C@@H](CN(C)Cc2ccccc2)Oc2ccc(NC(=O)Nc3ccccc3)cc2CC1=O	none
CCN(C(=O)COC(=O)/C=C/c1ccc(F)cc1)C1CCCCC1	none (no result: RAD54 branch)
FC(F)(F)c1ccc(Cl)c(-n2c(-c3ccco3)n[nH]c2=S)c1	none
Cc1ccc(C)c(OCC(O)CN2CCN(CCN3C(=O)c4cccc5cccc(c45)C3=O)CC2)c1 (stereo not given)	RAD52 anneal inh 98.8 (no result: RAD54 branch) | DNA binder FP inactive
CN(C)CCn1cnc2c(c1=N)C(c1ccccc1)c1ccc3ccccc3c1O2 (stereo not given)	none | DNA binder FP inactive
Cc1sc2cc3c(c(C(=O)c4ccccc4)[n+]2c1C)-c1cccc2cccc-3c12	RAD52 anneal inh 102.8, AF4-AF9 inh 25.4 (no result: RAD54 branch) | DNA binder FP 61.1µM
CCN1CCN(c2cc(C)c3cc(NC(=O)c4cc(OC)cc(OC)c4)ccc3n2)CC1	RAD52 anneal inh 54.6 | DNA binder FP inactive
COc1cc2cc(-c3ccc(OC)c(OC)c3C)nc(N)c2cc1OC	RAD52 anneal inh 61.1 | DNA binder FP inactive
C=CCN1CCc2nc(N)sc2CC1	RAD52 anneal inh 66.3 (no result: Casp6 inh) | DNA binder FP inactive
C=C(C)COc1ccc(-c2nc(N)ncc2-c2ccc(OC)c(OC)c2)c(O)c1	none
CC(=O)CN1C(=O)NC2(CCCc3ccccc32)C1=O (stereo not given)	none
CCN1/C(=C/c2sc(-c3ccccc3C)c[n+]2C)Sc2ccccc21	RAD52 anneal inh 69.5 (no result: RAD54 branch) | DNA binder FP inactive
COc1ccc(/C=N/Nc2cc(OC)ncn2)cc1	none (no result: RAD54 branch)
CC1=CC(C)(C)N(C(=O)c2ccccc2)c2ccc(C)cc21	none (no result: S100A4 MyoIIA, Casp6 inh, RAD52 anneal inh, XiGFP reactiv, AF4-AF9 inh)
Cc1cccc(-c2ccc3[nH]c4c(c3c2)CCN2C[C@H]3[C@H](C)ON(C)[C@H]3C[C@@H]42)c1	RAD52 anneal inh 59.7, AF4-AF9 inh 39.2 | DNA binder FP inactive
COc1cc(COCC(O)CN2CCN(CCN3C(=O)c4cccc5cccc(c45)C3=O)CC2)cc(OC)c1OC (stereo not given)	RAD52 anneal inh 84.7 (no result: RAD54 branch) | DNA binder FP inactive
NCCCC[C@H]1CNC(=S)N1CCCCC1CCCCC1	RAD52 anneal inh 85.6 | DNA binder FP inactive
O=c1oc(-c2ccccc2Br)nc2ccccc12	RAD52 anneal inh 101.9 | DNA binder FP inactive
Cc1ccc2cc(C#N)c(NCCNC(=S)NCCCN(C)C)nc2c1C	RAD52 anneal inh 100.4 (no result: RAD54 branch) | DNA binder FP inactive
CCN1CCc2nc(N)sc2C1	RAD52 anneal inh 68.9 (no result: RAD54 branch) | DNA binder FP inactive
CN(C)Cc1c(OC(=O)c2ccc(N)cc2)ccc2ccccc12	RAD52 anneal inh 59.1 | DNA binder FP inactive

Screening results deposited in PubChem by Broad Institute.
